Screens as filed in PubChem BioAssay.
The list is not random: actives were taken first. Their share in the collection is about 3.2%.
DENV2 CPE rescue: inhibitors of DENV2 cytopathic effect; DENV2-infected cells, cytopathic effect rescue, plate reader; CPE inhibition, % at 9.99 µM; hit rate 1.7% among 350,000; in the data active = CPE inhibition above about 20%, passing the limit was not always enough; tested in BHK-21 cells
Cneo AK release: Cryptococcus neoformans lysis via adenylate kinase release | lysis activity, % at 15 µM | AID 651654 | hit rate 0.2% among 360,000 | C. neoformans lysis, adenylate kinase release luminescence, 4 h; normalised: neutral wells 0, clomiphene wells 100;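 active = mean lysis activity across replicates of at least 80%, whatever share of replicates individually reach that level; inactive = mean lysis activity below 80%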
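read-out = cell lysis signal | test system = log-phase Cryptococcus neoformans yeast cells | input = cells at 5 × 10^6 per mL | medium = fresh YPD growth medium | signal = luminescent adenylate kinase detection reagent | timing = 4 h at 37 °C static, read 1 h later | dosing = single dose | controls = Clomiphene as positive lysis control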
S100A4 inh HTS: inhibitors of human S100A4 binding to myosin IIA peptide | hit rate 0.14% among 360,000 | S100A4/TAMRA-MyoIIA peptide fluorescence polarization | inhibition, % at 10.7 µM | AID 652163;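 active = mean inhibition of at least 70% across replicates, with every replicate also reaching that level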
Target sequence (P26447 whole entry, looked up): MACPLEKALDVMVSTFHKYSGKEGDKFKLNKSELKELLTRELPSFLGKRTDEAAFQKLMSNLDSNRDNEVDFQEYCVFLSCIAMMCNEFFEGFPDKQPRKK
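Material: S100A4 monomer protein / Buffer or medium: 50 mM HEPES pH 7.2, 10 mM CaCl2, 100 mM KCl / Times: 5 min incubation before reading / Benchmarks: neutral control DMSO, positive control TFP / Reagent: labelled myosin peptide probe, 5 nM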
AF4-AF9 inh: blocks AF4 peptide binding to human AF9 | hit rate 0.47% among 350,000 | P42568 | inhibition, % at 10 µM | AlphaScreen, biotin-AF4 peptide binding to FLAG-AF9;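 active = every replicate reaching a set inhibition limit, whatever the replicate mean, cut at about 25% in these data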
Target sequence (P42568 whole entry, looked up): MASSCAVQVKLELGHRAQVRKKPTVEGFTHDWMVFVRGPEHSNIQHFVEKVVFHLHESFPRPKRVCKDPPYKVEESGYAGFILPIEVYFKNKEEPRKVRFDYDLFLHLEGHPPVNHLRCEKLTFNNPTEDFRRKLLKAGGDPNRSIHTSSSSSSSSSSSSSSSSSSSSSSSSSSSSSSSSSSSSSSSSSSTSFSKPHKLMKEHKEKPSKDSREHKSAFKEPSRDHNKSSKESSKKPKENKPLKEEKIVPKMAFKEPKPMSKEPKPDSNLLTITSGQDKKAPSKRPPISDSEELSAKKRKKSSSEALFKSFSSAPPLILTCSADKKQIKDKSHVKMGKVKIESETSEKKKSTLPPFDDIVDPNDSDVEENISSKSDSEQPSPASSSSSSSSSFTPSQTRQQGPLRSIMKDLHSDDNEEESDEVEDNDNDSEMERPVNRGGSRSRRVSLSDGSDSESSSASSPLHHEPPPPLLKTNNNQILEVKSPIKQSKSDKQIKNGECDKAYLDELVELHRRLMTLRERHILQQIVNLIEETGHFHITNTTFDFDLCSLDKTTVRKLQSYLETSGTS
PfHsp90 set2: inhibits growth of yeast expressing Plasmodium falciparum Hsp90; S. cerevisiae expressing PfHsp90, BacTiter-Glo ATP, 48 h; yeast lacking PDR1 and PDR3 efflux regulators; inhibition, % at 9.4 µM; hit rate 0.32% among 310,000; AID 504621;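 active = every replicate shows inhibition above about 80%, whatever the replicate mean, limit read from the data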
rRNA inh HTS: selective bacterial rRNA inhibition in E. coli. GFP signal change (wild-type ribosome), % (no concentration beside the values). hit rate 1.6% among 350,000. E. coli WT GFP vs humanized-ribosome RFP mutants, fluorescence, 24 h; stronger effect = lower value; DMSO median 0, no signal -100;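 active = significant combined selectivity score with lowered wild-type GFP, culture density cut under 30%, mutant RFP and density less affected; inactive = any of these conditions unmet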
Numbers stand for hits; – = inactive; ? = inconclusive; · = not tested or not shown.

SMILES	DENV2 CPE rescue	Cneo AK release	S100A4 inh HTS	AF4-AF9 inh	PfHsp90 set2	rRNA inh HTS
C[C@@H]1CN([C@H](C)CO)C(=O)c2cccc(NC(=O)NC3CCCCC3)c2O[C@H]1CN(C)CC1CCCCC1	–	–	–	–	·	–
O=C(C(=O)c1cccnc1)c1cccnc1	–	·	–	–	–	–
Cn1c(SCC(=O)Nc2ccccc2-c2ccccc2)nnc1-c1ccco1	–	–	–	–	–	-24
C[C@@H]1CN([C@H](C)CO)C(=O)c2cccc(NS(=O)(=O)c3ccc(Cl)cc3)c2O[C@@H]1CN(C)C(=O)Nc1ccc2c(c1)OCO2	–	–	–	–	·	–
CCC(CO)Oc1cc(NCc2cccc(O)c2)c2ncn(C(C)C)c2c1 (stereo not drawn)	–	–	–	–	–	–
Cc1ccc(S(=O)(=O)Nc2ccc3c(c2)C(=O)N([C@H](C)CO)C[C@H](C)[C@H](CN(C)S(=O)(=O)c2ccc(Cl)cc2)OCCCC[C@@H](C)O3)cc1	65.8	–	·	·	·	–
O=C(NCC[C@@H]1CC[C@@H](NC(=O)C2CCCCC2)[C@H](CO)O1)c1ccc(F)cc1	·	–	–	–	·	–
CN(C)CC(=O)N1[C@@H](CO)[C@@H](c2ccccc2)C12CN(C(=O)C1CCCC1)C2	–	·	–	–	·	–
Cc1cc(N2CCN(c3cccc(C)c3C)CC2)nc(-c2ccccc2)n1	·	–	·	·	135.2	·
CO[C@@H]1CN(C)C(=O)c2cc(NS(C)(=O)=O)ccc2OC[C@@H](C)N(C(=O)CN(C)C)C[C@H]1C	–	–	–	–	·	–
O=C1C=C(Nc2ccc(O)cc2)CC(c2ccco2)C1 (stereo not drawn)	·	–	·	·	–	·
O=C(C[C@@H]1C[C@@H]2c3cc(NC(=O)NC4CCCC4)ccc3O[C@@H]2[C@H](CO)O1)NCc1ccc(Oc2ccccc2)cc1	–	–	–	–	·	–
CO[C@H]1CN(C)C(=O)c2cc(NC(=O)c3nc4ccccc4s3)ccc2OC[C@H](C)NC[C@H]1C	–	–	–	–	·	–
C[C@@H]1CCCCO[C@H](CN(C)C(=O)c2ccccc2)[C@H](C)CN([C@H](C)CO)C(=O)c2cc(NS(=O)(=O)c3cn(C)cn3)ccc2O1	–	–	–	–	·	–
O=C(Cc1ccccc1)N[C@@H]1CC[C@@H](CC(=O)N2CCCCC2)O[C@@H]1CO	–	–	–	–	·	–
CCOc1ccc(NC(=S)NNC(=S)Nc2cccc(C(F)(F)F)c2)cc1	–	·	–	·	–	-28.4
CN1CCN(CCCNC(=O)c2ccc(/C=C3\Oc4ccccc4N(Cc4ccccc4F)C3=O)cc2)CC1	–	108	–	–	–	–
CCOC(=O)C1CCCN(C2CC(=O)N(c3cccc(C(F)(F)F)c3)C2=O)C1 (stereo not drawn)	·	–	·	·	120	·
Nc1ncnc2c1ncn2C1OC(C(=O)NC2CC2)C(O)C1O (stereo not drawn)	–	–	–	48.4	–	–
CCN(CC)S(=O)(=O)c1ccc2[nH]c(=O)cc(C(=O)NCC(c3ccco3)N3CCCC3)c2c1 (stereo not drawn)	27	·	–	–	–	–
Cc1cc(C(=O)Nc2cccc3c2O[C@H](CN(C)C)[C@H](C)CN([C@@H](C)CO)C3=O)n(C)n1	28.5	–	–	–	·	–
CO[C@@H]1CN(C)C(=O)c2ccc(NS(=O)(=O)c3cccc(C)c3)cc2OC[C@H](C)NC[C@H]1C	·	·	·	·	·	–
OCC#CCSc1nnc(-c2cccc3ccccc23)o1	92.8	–	–	–	–	–
Cc1noc(NS(=O)(=O)c2ccc(NC(=O)c3cc(=O)c4ccccc4o3)cc2)c1C	–	–	–	–	–	–
COc1ccc(CN2CCC3CC2c2cc(-c4cccc(C)c4)ccc23)cc1 (stereo not drawn)	?	–	–	–	–	–
SMILES	DENV2 CPE rescue	Cneo AK release	S100A4 inh HTS	AF4-AF9 inh	PfHsp90 set2	rRNA inh HTS
COc1ccc(-c2cnc3c(c2)C(=O)N([C@@H](C)CO)C[C@@H](C)[C@H](CN(C)C(=O)Cc2ccncc2)O3)cc1	–	–	–	–	·	–
Cc1ccc(C(c2cc(Cl)c3cccnc3c2O)N2CCN(C)CC2)cc1 (stereo not drawn)	·	–	·	·	107	·
COCC#Cc1cnc2c(c1)C(=O)N([C@H](C)CO)C[C@H](C)[C@H](CN(C)C(C)=O)O2	–	–	–	–	·	–
C[C@@H]1CN([C@H](C)CO)C(=O)c2ccccc2-c2ccccc2CO[C@@H]1CN(C)C(=O)[C@H]1CCCN1C	78.6	–	–	–	·	–
O=Cc1c(OCc2ccccc2)ccc2ccccc12	–	–	–	–	–	-37
COc1ccc(/C=C(\C#N)C(=O)N2CCOCC2)cc1Br	·	–	·	·	–	·
COc1ccc(CNC(NC(=O)c2ccccc2)(C(F)(F)F)C(F)(F)F)cc1	–	·	–	–	–	-18.9
CCN(Cc1ccccc1)c1cc2c(c3c1ccn3C)C1CCC2C1 (stereo not drawn)	–	–	–	25	·	–
Cc1[nH]c2ccccc2c1N=Nc1ccc(F)cc1	–	·	–	30	–	–
CCCNC(=O)N1C[C@H](O)COC[C@@H]2O[C@H](CC(=O)N3CCN(C)CC3)CC[C@H]21	–	–	–	–	·	–
CN(C)NC1=CC(=[N+]2CCCC2)CC(C)(C)C1	–	·	–	–	·	–
CCOC(=O)c1cnc2ccc(C(=O)OC)cc2c1NCCN1CCOCC1	–	·	–	–	–	-27
O=C(Cc1cccs1)N/N=C/c1ccccn1	–	–	–	–	–	–
CCOc1ccc(-c2nc(C#N)c(N3CCN(Cc4ccccc4)CC3)o2)cc1	–	–	–	52.9	–	–
Cc1ccc(S(=O)(=O)N(C)C[C@@H]2Oc3ncc(-c4ccccc4)cc3C(=O)N([C@@H](C)CO)C[C@@H]2C)cc1	–	–	–	–	·	–
CN1[C@@H]2c3ccc(C4=CCCCC4)c(=O)n3C[C@@H]2[C@@H](CO)[C@@H]1C(=O)NCc1ccccc1	?	–	–	–	·	–
NNc1nc2c(Cl)ccc(Cl)c2s1	–	–	–	?	–	-26.4
O=C(NC(C(=O)N1CCCC1C(=O)NC1CCCC1)c1ccccc1)c1cccs1 (stereo not drawn)	47	·	–	·	·	–
Cc1ccc(S(=O)(=O)N(C)C[C@@H]2Oc3ncc(-c4ccncc4)cc3C(=O)N([C@@H](C)CO)C[C@H]2C)cc1	–	–	–	–	·	–
O=C(N[C@H]1CC[C@H](CCNS(=O)(=O)c2ccc(F)cc2)O[C@@H]1CO)C1CCCC1	32.5	–	–	–	·	–
CC(C)[C@@H]1C(=O)N[C@@H](c2ccc3c(c2)OCO3)CC=CC[C@@H](C)Oc2ccccc2C(=O)N1C (mixture of isomers)	·	·	·	·	·	–
